From ChEMBL document CHEMBL3286292, “Synthesis and antimicrobial activity of amine linked bis- and tris-heterocycles” (2014)
The source made the active and inactive calls. No cut-off for these calls is given here.

Tests used:
Assay type in all cases: functional
[1] = test system: Bacillus subtilis; assay: Antibacterial activity against Bacillus subtilis assessed as growth inhibition at 25 ug/well after 24 hrs by agar well diffusion method; settings: for zone of inhibition at 25 µg/disc: read-out: DIZ
In short: (§1)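 Agar well diffusion on […] swabbed with a 24 h broth culture. Samples were dissolved in DMSO and loaded at three per-well amounts into 6 mm wells. Incubation was 37 °C for 24 h, then inhibition zone diameter was read in mm. DMSO served as the negative control. Runs were in duplicate and averaged.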

[2] = test system: Bacillus subtilis; assay: Antibacterial activity against Bacillus subtilis assessed as growth inhibition at 50 ug/well after 24 hrs by agar well diffusion method; settings: for zone of inhibition at 50 µg/disc: read-out: DIZ; in short: as §1
[3] = test system: Pseudomonas aeruginosa; assay: Antibacterial activity against Pseudomonas aeruginosa assessed as growth inhibition at 50 ug/well after 24 hrs by agar well diffusion method; settings: for zone of inhibition at 50 µg/disc: read-out: DIZ; in short: as §1
[4] = test system: Aspergillus niger; assay: Antifungal activity against Aspergillus niger assessed as inhibition of spore germination at 50 ug/well after 48 hrs by agar well diffusion method; settings: for zone of inhibition at 50 µg/disc: read-out: DIZ
In short: (§2)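 Well diffusion using 6 mm bored wells loaded with DMSO solutions at three per-well amounts, with a DMSO negative control. Plates were held at 28 °C for 48 h, then zone of inhibition diameter was measured in mm. Runs were in duplicate and averaged.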

[5] = test system: Klebsiella pneumoniae; assay: Antibacterial activity against Klebsiella pneumoniae assessed as growth inhibition at 50 ug/well after 24 hrs by agar well diffusion method; settings: for zone of inhibition at 50 µg/disc: read-out: DIZ; in short: as §1
[6] = test system: Bacillus subtilis; assay: Antibacterial activity against Bacillus subtilis assessed as growth inhibition at 100 ug/well after 24 hrs by agar well diffusion method; settings: for zone of inhibition at 100 µg/disc: read-out: DIZ; in short: as §1
[7] = test system: Staphylococcus aureus; assay: Antibacterial activity against Staphylococcus aureus assessed as growth inhibition at 100 ug/well after 24 hrs by agar well diffusion method; settings: for zone of inhibition at 100 µg/disc: read-out: DIZ; in short: as §1
[8] = test system: Staphylococcus aureus; assay: Antibacterial activity against Staphylococcus aureus assessed as growth inhibition at 50 ug/well after 24 hrs by agar well diffusion method; settings: for zone of inhibition at 50 µg/disc: read-out: DIZ; in short: as §1
[9] = test system: Klebsiella pneumoniae; assay: Antibacterial activity against Klebsiella pneumoniae assessed as growth inhibition at 25 ug/well after 24 hrs by agar well diffusion method; settings: for zone of inhibition at 25 µg/disc: read-out: DIZ; in short: as §1
[10] = test system: Klebsiella pneumoniae; assay: Antibacterial activity against Klebsiella pneumoniae assessed as growth inhibition at 100 ug/well after 24 hrs by agar well diffusion method; settings: for zone of inhibition at 100 µg/disc: read-out: DIZ; in short: as §1
[11] = test system: Aspergillus niger; assay: Antifungal activity against Aspergillus niger assessed as inhibition of spore germination at 25 ug/well after 48 hrs by agar well diffusion method; settings: for zone of inhibition at 25 µg/disc: read-out: DIZ; in short: as §2
[12] = test system: Pseudomonas aeruginosa; assay: Antibacterial activity against Pseudomonas aeruginosa assessed as growth inhibition at 25 ug/well after 24 hrs by agar well diffusion method; settings: for zone of inhibition at 25 µg/disc: read-out: DIZ; in short: as §1
[13] = test system: Staphylococcus aureus; assay: Antibacterial activity against Staphylococcus aureus assessed as growth inhibition at 25 ug/well after 24 hrs by agar well diffusion method; settings: for zone of inhibition at 25 µg/disc: read-out: DIZ; in short: as §1
[14] = test system: Pseudomonas aeruginosa; assay: Antibacterial activity against Pseudomonas aeruginosa assessed as growth inhibition at 100 ug/well after 24 hrs by agar well diffusion method; settings: for zone of inhibition at 100 µg/disc: read-out: DIZ; in short: as §1

## NC(=S)N1N=C(Nc2nc(-c3ccc(Cl)cc3)cs2)C[C@@H]1c1ccc(Cl)cc1
[1]
  growth inhibition (GI): inactive
[2]
  growth inhibition (GI): inactive
[3]
  growth inhibition (GI): inactive
[4]
  zone of inhibition: inactive
[5]
  growth inhibition (GI): inactive
[6]
  growth inhibition (GI): inactive
[7]
  growth inhibition (GI): inactive
[8]
  growth inhibition (GI): inactive
[9]
  growth inhibition (GI): inactive
[10]
  growth inhibition (GI): inactive
[11]
  growth inhibition (GI): inactive
[12]
  growth inhibition (GI): inactive
[13]
  growth inhibition (GI): inactive
[14]
  growth inhibition (GI): inactive

## Cc1ccc(-c2c[nH]c(Nc3cc(-c4ccc(C)cc4)n(C(N)=S)n3)n2)cc1
[1]
  zone of inhibition at 25 µg/disc: 9 mm
[2]
  zone of inhibition at 50 µg/disc: 10 mm
[3]
  growth inhibition (GI): inactive
[4]
  zone of inhibition at 50 µg/disc: 15 mm
[5]
  zone of inhibition at 50 µg/disc: 12 mm
[6]
  zone of inhibition at 100 µg/disc: 13 mm
[7]
  zone of inhibition at 100 µg/disc: 14 mm
[8]
  zone of inhibition at 50 µg/disc: 12 mm
[9]
  zone of inhibition at 25 µg/disc: 10 mm
[10]
  zone of inhibition at 100 µg/disc: 14 mm
[11]
  zone of inhibition at 25 µg/disc: 14 mm
[12]
  growth inhibition (GI): inactive
[13]
  zone of inhibition at 25 µg/disc: 10 mm
[14]
  zone of inhibition at 100 µg/disc: 7 mm

## NC(=S)n1nc(Nc2nc(-c3ccc(Cl)cc3)c[nH]2)cc1-c1ccc(Cl)cc1
[1]
  zone of inhibition at 25 µg/disc: 19 mm
[2]
  zone of inhibition at 50 µg/disc: 21 mm
[3]
  zone of inhibition at 50 µg/disc: 13 mm
[4]
  zone of inhibition at 50 µg/disc: 24 mm
[5]
  zone of inhibition at 50 µg/disc: 22 mm
[6]
  zone of inhibition at 100 µg/disc: 23 mm
[7]
  zone of inhibition at 100 µg/disc: 25 mm
[8]
  zone of inhibition at 50 µg/disc: 23 mm
[9]
  zone of inhibition at 25 µg/disc: 20 mm
[10]
  zone of inhibition at 100 µg/disc: 26 mm
[11]
  zone of inhibition at 25 µg/disc: 22 mm
[12]
  zone of inhibition at 25 µg/disc: 11 mm
[13]
  zone of inhibition at 25 µg/disc: 21 mm
[14]
  zone of inhibition at 100 µg/disc: 15 mm

## NC(=S)N1N=C(Nc2nc(-c3ccccc3)c[nH]2)C[C@@H]1c1ccccc1
[1]
  growth inhibition (GI): inactive
[2]
  growth inhibition (GI): inactive
[3]
  growth inhibition (GI): inactive
[4]
  zone of inhibition: inactive
[5]
  growth inhibition (GI): inactive
[6]
  growth inhibition (GI): inactive
[7]
  growth inhibition (GI): inactive
[8]
  growth inhibition (GI): inactive
[9]
  growth inhibition (GI): inactive
[10]
  zone of inhibition at 100 µg/disc: 6 mm
[11]
  growth inhibition (GI): inactive
[12]
  growth inhibition (GI): inactive
[13]
  growth inhibition (GI): inactive
[14]
  growth inhibition (GI): inactive

## NC(=S)N1N=C(Nc2nc(-c3ccc(Cl)cc3)c[nH]2)C[C@@H]1c1ccc(Cl)cc1
[1]
  growth inhibition (GI): inactive
[2]
  growth inhibition (GI): inactive
[3]
  growth inhibition (GI): inactive
[4]
  zone of inhibition: inactive
[5]
  zone of inhibition at 50 µg/disc: 6 mm
[6]
  zone of inhibition at 100 µg/disc: 6 mm
[7]
  growth inhibition (GI): inactive
[8]
  growth inhibition (GI): inactive
[9]
  growth inhibition (GI): inactive
[10]
  zone of inhibition at 100 µg/disc: 7 mm
[11]
  growth inhibition (GI): inactive
[12]
  growth inhibition (GI): inactive
[13]
  growth inhibition (GI): inactive
[14]
  growth inhibition (GI): inactive

## NC(=S)n1nc(Nc2nc(-c3ccc(Cl)cc3)cs2)cc1-c1ccc(Cl)cc1
[1]
  zone of inhibition at 25 µg/disc: 22 mm
[2]
  zone of inhibition at 50 µg/disc: 25 mm
[3]
  zone of inhibition at 50 µg/disc: 16 mm
[4]
  zone of inhibition at 50 µg/disc: 22 mm
[5]
  zone of inhibition at 50 µg/disc: 28 mm
[6]
  zone of inhibition at 100 µg/disc: 26 mm
[7]
  zone of inhibition at 100 µg/disc: 29 mm
[8]
  zone of inhibition at 50 µg/disc: 26 mm
[9]
  zone of inhibition at 25 µg/disc: 26 mm
[10]
  zone of inhibition at 100 µg/disc: 31 mm
[11]
  zone of inhibition at 25 µg/disc: 20 mm
[12]
  zone of inhibition at 25 µg/disc: 14 mm
[13]
  zone of inhibition at 25 µg/disc: 24 mm
[14]
  zone of inhibition at 100 µg/disc: 18 mm

## c1ccc(-c2coc(Nc3cc(-c4ccccc4)n(-c4nc(-c5ccccc5)cs4)n3)n2)cc1
[1]
  zone of inhibition at 25 µg/disc: 8 mm
[2]
  zone of inhibition at 50 µg/disc: 10 mm
[3]
  growth inhibition (GI): inactive
[4]
  zone of inhibition at 50 µg/disc: 10 mm
[5]
  zone of inhibition at 50 µg/disc: 10 mm
[6]
  zone of inhibition at 100 µg/disc: 12 mm
[7]
  zone of inhibition at 100 µg/disc: 13 mm
[8]
  zone of inhibition at 50 µg/disc: 10 mm
[9]
  zone of inhibition at 25 µg/disc: 8 mm
[10]
  zone of inhibition at 100 µg/disc: 13 mm
[11]
  zone of inhibition at 25 µg/disc: 9 mm
[12]
  growth inhibition (GI): inactive
[13]
  zone of inhibition at 25 µg/disc: 8 mm
[14]
  zone of inhibition at 100 µg/disc: 6 mm

## NC(=S)N1N=C(Nc2nc(-c3ccc(Cl)cc3)co2)C[C@@H]1c1ccc(Cl)cc1
[1]
  growth inhibition (GI): inactive
[2]
  growth inhibition (GI): inactive
[3]
  growth inhibition (GI): inactive
[4]
  zone of inhibition: inactive
[5]
  growth inhibition (GI): inactive
[6]
  growth inhibition (GI): inactive
[7]
  growth inhibition (GI): inactive
[8]
  growth inhibition (GI): inactive
[9]
  growth inhibition (GI): inactive
[10]
  growth inhibition (GI): inactive
[11]
  growth inhibition (GI): inactive
[12]
  growth inhibition (GI): inactive
[13]
  growth inhibition (GI): inactive
[14]
  growth inhibition (GI): inactive

## NC(=S)N1N=C(Nc2nc(-c3ccccc3)cs2)C[C@@H]1c1ccccc1
[1]
  growth inhibition (GI): inactive
[2]
  growth inhibition (GI): inactive
[3]
  growth inhibition (GI): inactive
[4]
  zone of inhibition: inactive
[5]
  growth inhibition (GI): inactive
[6]
  growth inhibition (GI): inactive
[7]
  growth inhibition (GI): inactive
[8]
  growth inhibition (GI): inactive
[9]
  growth inhibition (GI): inactive
[10]
  growth inhibition (GI): inactive
[11]
  growth inhibition (GI): inactive
[12]
  growth inhibition (GI): inactive
[13]
  growth inhibition (GI): inactive
[14]
  growth inhibition (GI): inactive

## Cc1ccc(-c2csc(NC3=NN(C(N)=S)[C@@H](c4ccc(C)cc4)C3)n2)cc1
[1]
  growth inhibition (GI): inactive
[2]
  growth inhibition (GI): inactive
[3]
  growth inhibition (GI): inactive
[4]
  zone of inhibition: inactive
[5]
  growth inhibition (GI): inactive
[6]
  growth inhibition (GI): inactive
[7]
  growth inhibition (GI): inactive
[8]
  growth inhibition (GI): inactive
[9]
  growth inhibition (GI): inactive
[10]
  growth inhibition (GI): inactive
[11]
  growth inhibition (GI): inactive
[12]
  growth inhibition (GI): inactive
[13]
  growth inhibition (GI): inactive
[14]
  growth inhibition (GI): inactive

## NC(=S)n1nc(Nc2nc(-c3ccc(Cl)cc3)co2)cc1-c1ccc(Cl)cc1
[1]
  zone of inhibition at 25 µg/disc: 15 mm
[2]
  zone of inhibition at 50 µg/disc: 16 mm
[3]
  zone of inhibition at 50 µg/disc: 9 mm
[4]
  zone of inhibition at 50 µg/disc: 11 mm
[5]
  zone of inhibition at 50 µg/disc: 17 mm
[6]
  zone of inhibition at 100 µg/disc: 19 mm
[7]
  zone of inhibition at 100 µg/disc: 19 mm
[8]
  zone of inhibition at 50 µg/disc: 17 mm
[9]
  zone of inhibition at 25 µg/disc: 16 mm
[10]
  zone of inhibition at 100 µg/disc: 20 mm
[11]
  zone of inhibition at 25 µg/disc: 10 mm
[12]
  zone of inhibition at 25 µg/disc: 8 mm
[13]
  zone of inhibition at 25 µg/disc: 15 mm
[14]
  zone of inhibition at 100 µg/disc: 12 mm
